# PMC5349769 (ACS chemical neuroscience, 2015)
# Legend:
# [1] = biological target: DAT (Rattus norvegicus, UniProt P23977); test: Inhibition of [3H]dopamine reuptake at DAT in rat caudate synaptosomes; format: biochemical; details: for EC50: read-out: EC50, DAT uptake inhibition; for efficacy as inhibitor of reuptake at DAT: dose-response, Figure 1A
# [2] = system: intracranial self-stimulation (medial forebrain bundle); test: Intracranial self-stimulation; format: in vivo, rat; details: rats, i.p.
# [3] = biological target: NET (Rattus norvegicus, UniProt Q63380); test: Inhibition of [3H]norepinephrine reuptake at NET in rat brain synaptosomes; format: biochemical; details: for efficacy as inhibitor of reuptake at NET: dose-response, Figure 1B
# [4] = biological target: SERT (Rattus norvegicus, UniProt P31652); test: Inhibition of [3H]serotonin reuptake at SERT in rat brain synaptosomes; format: biochemical; details: 5 nM [3H]serotonin, data not shown
# How it was run: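 Synaptosomes prepared from rat whole brain minus caudate and cerebellum after CO2 euthanasia. Uptake began by adding tissue suspension to Krebs-phosphate buffer, pH 7.4, containing 0.05 mM pargyline, BSA, ascorbic acid, test compound and 5 nM [3H]serotonin. Unlabeled blockers of competing transporters were included. The assay ended by rapid vacuum filtration through GF/B filters, and retained radioactivity was measured by scintillation counting.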
# [5] = system: intracranial self-stimulation (medial forebrain bundle); details: rats; racemate, earlier report ref 15; cited from earlier work
# [6] = ratio of reuptake inhibition potencies
# Chain of NET (Q63380 1-617): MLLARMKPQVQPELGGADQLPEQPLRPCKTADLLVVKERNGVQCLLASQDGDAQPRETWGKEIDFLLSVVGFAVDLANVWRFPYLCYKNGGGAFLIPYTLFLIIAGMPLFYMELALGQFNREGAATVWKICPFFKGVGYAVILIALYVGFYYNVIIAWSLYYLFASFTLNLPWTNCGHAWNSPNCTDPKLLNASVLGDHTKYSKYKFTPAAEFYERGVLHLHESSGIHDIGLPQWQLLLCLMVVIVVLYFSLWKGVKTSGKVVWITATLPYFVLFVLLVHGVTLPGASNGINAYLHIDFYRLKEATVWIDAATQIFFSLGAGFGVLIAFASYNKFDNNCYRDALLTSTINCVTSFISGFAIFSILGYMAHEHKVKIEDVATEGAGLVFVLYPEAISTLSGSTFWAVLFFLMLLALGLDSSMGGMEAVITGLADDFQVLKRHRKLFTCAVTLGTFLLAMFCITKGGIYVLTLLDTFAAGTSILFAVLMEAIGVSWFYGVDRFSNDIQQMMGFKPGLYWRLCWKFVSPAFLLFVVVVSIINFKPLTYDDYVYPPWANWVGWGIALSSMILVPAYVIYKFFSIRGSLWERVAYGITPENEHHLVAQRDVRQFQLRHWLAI
# Chain of DAT (P23977 whole entry): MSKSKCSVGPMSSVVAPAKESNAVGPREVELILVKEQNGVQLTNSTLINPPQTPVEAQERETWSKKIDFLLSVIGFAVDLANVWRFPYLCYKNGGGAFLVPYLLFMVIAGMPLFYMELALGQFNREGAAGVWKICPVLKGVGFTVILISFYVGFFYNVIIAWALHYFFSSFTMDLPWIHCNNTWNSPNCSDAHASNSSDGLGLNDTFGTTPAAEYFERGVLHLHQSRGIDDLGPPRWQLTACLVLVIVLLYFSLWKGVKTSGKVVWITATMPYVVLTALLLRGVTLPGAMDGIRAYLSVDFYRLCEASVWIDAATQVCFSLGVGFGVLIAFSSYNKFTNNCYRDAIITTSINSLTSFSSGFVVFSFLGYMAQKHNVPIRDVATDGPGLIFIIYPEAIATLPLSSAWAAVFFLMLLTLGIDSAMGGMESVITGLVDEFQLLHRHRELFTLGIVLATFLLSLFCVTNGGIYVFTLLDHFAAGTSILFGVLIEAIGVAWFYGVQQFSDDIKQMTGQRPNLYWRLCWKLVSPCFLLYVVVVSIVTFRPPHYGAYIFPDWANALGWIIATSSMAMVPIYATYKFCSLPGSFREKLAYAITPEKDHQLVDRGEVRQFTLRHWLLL
# Chain of SERT (P31652 whole entry): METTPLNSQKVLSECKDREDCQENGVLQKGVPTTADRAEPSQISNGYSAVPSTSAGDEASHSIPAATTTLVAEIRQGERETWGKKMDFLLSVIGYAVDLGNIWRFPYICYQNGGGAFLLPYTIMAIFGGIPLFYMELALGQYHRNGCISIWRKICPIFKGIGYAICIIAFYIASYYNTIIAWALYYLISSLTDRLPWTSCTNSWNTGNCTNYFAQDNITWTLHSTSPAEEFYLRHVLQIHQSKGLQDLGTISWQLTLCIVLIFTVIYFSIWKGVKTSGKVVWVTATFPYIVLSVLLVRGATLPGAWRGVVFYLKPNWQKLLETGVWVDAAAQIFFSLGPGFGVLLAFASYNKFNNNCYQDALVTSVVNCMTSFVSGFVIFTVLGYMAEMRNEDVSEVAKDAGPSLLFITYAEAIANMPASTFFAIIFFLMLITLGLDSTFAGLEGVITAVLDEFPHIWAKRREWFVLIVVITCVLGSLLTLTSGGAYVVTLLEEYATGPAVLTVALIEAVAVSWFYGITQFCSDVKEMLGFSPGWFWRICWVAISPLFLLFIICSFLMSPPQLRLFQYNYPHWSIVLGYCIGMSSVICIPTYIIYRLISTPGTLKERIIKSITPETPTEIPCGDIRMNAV
Compound,EC50 [1] [nM],dose without effect on ICSS relative to the lowest effective dose of S(+)MDPV ([2]; up to 10 mg/kg) [fold],efficacy as inhibitor of reuptake at NET [3],"fold more potent as reuptake inhibitor than R(−)MDPV at NET [3, 6] [fold]","fold more potent than cocaine at NET [3, 6] [fold]",potency relative to the racemate at NET ([3]; reuptake inhibition),efficacy as inhibitor of reuptake at DAT [1],"fold more potent as reuptake inhibitor than R(−)MDPV at DAT [1, 6]","fold more potent than cocaine at DAT [1, 6] [fold]",potency relative to the racemate at DAT ([1]; reuptake inhibition),"effect on ICSS relative to vehicle, posthoc analysis ([2]; doses of 0.32 and 1.0 mg/kg, one-way ANOVA, Dunnett's posthoc)","effect on ICSS frequency–rate curve (%MCR) ([2]; S(+)MDPV 0.32 mg/kg, R(−)MDPV 3.2 mg/kg, Figure 2B,C)",concentration up to which reuptake of [3H]serotonin at SERT was not inhibited [4] [µM],doses producing significant facilitation of ICSS [5] [mg/kg]
"CCC[C@H](C(=O)c1ccc2c(c1)OCO2)N1CCCC1.Cl [R(−)MDPV (3R), R(−)-Methylendioxypyrovalerone Hydrochloride]",383,> 100,–,–,–,–,–,–,–,–,–,–,–,–
"CCC[C@@H](C(=O)c1ccc2c(c1)OCO2)N1CCCC1.Cl [S(+)MDPV (3S), S(+)-Methylendioxypyrovalerone Hydrochloride]",2.13,–,fully efficacious,~80,40,approximately twice as potent,fully efficacious,approximately 200 fold,100,approximately twice as potent,significantly facilitated ICSS,leftward shift in the ICSS frequency–rate curve,–,–
"CCCC(C(=O)c1ccc2c(c1)OCO2)N1CCCC1 (racemic) [(±)MDPV (3), methylenedioxypyrovalerone]",4.85,–,fully efficacious,–,–,–,fully efficacious,–,–,–,–,–,> 10,≥ 0.32
